ChEMBL document CHEMBL4513216, “Probing the Open Global Health Chemical Diversity Library for Multistage-Active Starting Points for Next-Generation Antimalarials” (ACS Infect Dis, 2020)

Assay: Toxicity liver stage against HepG2, at 10uM
Assay type: cell-based
Design: test concentration 10 uM, cell line HepG2-A16-CD81EGFP
Settings: human, HepG2-A16-CD81EGFP cells; read-out: INHIBITION
Outline: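 Uninfected HepG2-A16-CD81EGFP cells, 3 × 10^3 per well, 1536-well, plated on prespotted compound at 10 μM final, parasite-free screening media added to match infected plates; puromycin 10 μM positive, DMSO 0.5% negative; run in parallel with 48 h PbLuc assay at 37 °C, 5% CO2; viability by CellTiter-Glo luminescence, normalized to controls.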

| Compound | cytotoxicity at 10 µM [%] |
| --- | --- |
| CC(C)(C)c1cc(C[C@H]2CNCC[C@H]2CC(=O)NC2CCCCC2)no1 | 2.82 |
| O=C(C1CCOCC1)N1CCN2C(=O)N(Cc3ccc(F)cc3)C[C@H]2C1 | -1.34 |
| Cc1ccc(-c2cn3c(n2)CO[C@@H](CNCc2nccs2)C3)cc1 | -7.31 |
| O=C(NCCCO)c1cc(-c2ccc3c(c2)CCO3)n[nH]1 | -4.24 |
| O=C(Nc1nc2c(s1)CCC2)NC1CCCC1 | -8.6 |
| Cc1ccc(C(=O)N2CCC3(CC2)CC(NC(=O)C(C)C)CO3)cc1 (centres undefined) | -1.89 |
| O=C(N[C@]12CC1CN(C(=O)c1ccco1)C2)c1cccc(F)c1 (some centres undefined) | -15.3 |
| COCCN1C(=O)CCC12CCN(C(=O)CNC(C)=O)CC2 | 3.47 |
| CC(C)CNC(=O)c1nc2c(s1)CCN(C(=O)c1cccnc1)CC2 | 7.1 |
| Cc1ccccc1N1CC2(CCN(c3nncs3)C2)CC1=O (centres undefined) | -7.74 |
| Cc1cnc(N2CC[C@@H]3CN(CCC(C)C)S(=O)(=O)[C@@H]3CC2)nc1 | -3.1 |
| CCC1=N[C@@]2(CC[C@@H]3CN(S(=O)(=O)CC(C)C)C[C@@H]32)C(=O)N1CC | 0.167 |
| Cn1nc(C#N)c2c1CN(C(=O)c1ccsc1)CCC2 | -126 |
| O=C(NCCCN1CCCC1=O)c1nc(-c2ccc3cc[nH]c3c2)no1 | -7.99 |
| CC(C)n1[nH]c(=O)c2c1NC(=O)CC2c1cccc(O)c1 (centres undefined) | 10.6 |
| O=C(Nc1nc2c(s1)CN(S(=O)(=O)C1CC1)CC2)c1c(F)cccc1F | -14.1 |
| O=C(c1nc(-c2ccc3cc[nH]c3c2)no1)N1CCCC1 | -3.29 |
| COCC1COCCC12CCN(C(=O)CCOc1ccccc1)CC2 (centres undefined) | -18.7 |
| Cc1ccc(CNc2cc3[nH]c(O)nc3cc2C)cc1 | 22.2 |
| CNc1cccc(C2CN(C(=O)CNS(C)(=O)=O)CCO2)n1 (centres undefined) | -2.24 |
| Cc1ncncc1C(=O)N1CCOC(C)(C(=O)NC2CCCC2)C1 (centres undefined) | -36.4 |
| CC(C)(CNC(=O)C(C)(C)Oc1ccc2c(c1)CCCC2=O)C(N)=O | -2.25 |

| Compound | cytotoxicity at 10 µM [%] |
| --- | --- |
| CSCC(CCO)Nc1nc(C(F)F)nc2ccccc12 (centres undefined) | -5.52 |
| Cc1nc(C(C)C)sc1C(=O)N1CCC(C(N)=O)CC1 | 1.68 |
| CNC(=O)C1Cc2ccccc2CN1C(=O)CC(C)C (centres undefined) | -150 |
| COc1ccccc1C(C)(C)NC(=O)c1ccc(F)c(NC(C)=O)c1 | -142 |
| O=C(O)c1cnc(OCC2CC2)c(Cl)c1 | -5.38 |
| NC(=O)CN(Cc1ncc(-c2ccc(Cl)cc2)o1)C1CCCC1 | -1.99 |
| Cc1noc(C2CCN(Cn3cc(Br)cn3)CC2)n1 | 0.277 |
| CC(C)COCCNC(=O)NC1CCCN(c2cnn(C)c2)C1 (centres undefined) | 9.39 |
| O=C(NCc1nncn1C1CC1)C1(c2ccccc2)CCOCC1 | 3.31 |
| COc1ccc(CNC(=O)N2CCCN(CC3CCCCC3)CC2)cn1 | -3.36 |
| CN(Cc1cc(Br)cn1C)C(=O)c1cc(Cl)ccn1 | -11 |
| Cc1noc(C)c1CC(=O)NCCN1CCN(S(C)(=O)=O)CC1 | -5.87 |
| CC(C(=O)N1CCN(c2ccc(F)cc2)CC1)n1ccnc1 (centres undefined) | 1.05 |
| Cc1ccc(O)c(C(=O)N2CCC(CNC(=O)OC(C)(C)C)C2)c1 (centres undefined) | 16.4 |
| CCNC(=O)NC(=O)CNC(C)(CC)c1nc(C)cs1 (centres undefined) | 6.99 |
| CCN(CC(F)(F)F)C(=O)C1CCCN(Cc2ccno2)C1 (centres undefined) | -2.33 |
| CC(C)OCCC(=O)Nc1cccc(N2CCN(CC3CC3)CC2)c1 | -1.11 |
| COCCNC(=O)Nc1ccc(CN2CCOC2=O)cc1 | -4.62 |
| Cn1nc2c(cc1=O)CN(CC(=O)Nc1cc(C(C)(C)C)no1)CC2 | -4.1 |
| CCc1nc(CNC(=O)Nc2nc(COC)cs2)cs1 | -0.67 |
| CCn1ncc2c1CCCC2NCc1csc(COC)n1 (centres undefined) | 1.17 |
| O=S(=O)(CCCS(=O)(=O)c1ccc2c(c1)OCCCO2)c1ccccc1 | -2.76 |

| Compound | cytotoxicity at 10 µM [%] |
| --- | --- |
| COc1cccc(CN(C(=O)Nc2nncs2)C2CCC(O)CC2)c1 (centres undefined) | -0.67 |
| O=C(c1[nH]nc(C2CC2)c1Cl)N1CCCC1 | -3.78 |
| CNC(=O)c1ccc(OC)c(NCc2noc(-c3ccsc3)n2)c1 | 0.736 |
| Cn1cc(CNC(=O)C2COCC(=O)N2Cc2ccccc2)cn1 (centres undefined) | -4.88 |
| Cc1occc1C(=O)N1CCC(C(O)c2ccc(Cl)cc2)CC1 (centres undefined) | -0.342 |
| CNC(=O)c1csc(-c2ccoc2)n1 | -5.64 |
| Cc1cccc(NC(=O)NC2CCN(C3CCOC3)CC2)c1 (centres undefined) | 4.24 |
| CC(O)CN1CCC(CN(C)Cc2ccc(C(N)=O)cc2)CC1 (centres undefined) | -1.66 |
| CC(CNC(=O)NCc1ccsc1)CC1(C)OCCO1 (centres undefined) | 1.24 |
| CCCc1cc(NC(=O)c2cccc(N3CCCNC3=O)c2)n[nH]1 | 3.14 |
| COc1c(CNC2(c3ccc(Cl)cc3)CCC2)c(C)nn1C | 4.22 |
| CC(C)C1CN(C(=O)Nc2cnn(CC(F)F)c2)CCS1 (centres undefined) | 12.6 |
| CCC[C@@H](NC(N)=O)C(=O)N1Cc2ccccc2-c2ccccc2C1 | 5.17 |
| O=S(=O)(Cc1ccccc1Cl)NC(CO)c1ccco1 (centres undefined) | -6.86 |
| CC(C)(CC(=O)N(CC(N)=O)C1CCCC1)c1ccccc1 | -4.95 |
| Cc1ccc(S(=O)(=O)N2CSCC2C(=O)N(C)C2CC2)cc1Cl (centres undefined) | -9.42 |
| CCn1c(Cn2cccn2)nnc1C1CCN(Cc2ccc(C)o2)CC1 | -1.14 |
| Cc1ccsc1-c1nnc(SCC(=O)O)n1C(C)c1ccccc1 (centres undefined) | -4.65 |
| O=C1CCC2(CCN(Cc3nccs3)CC2)CN1CCCO | -7.56 |
| CCCc1nnc(NC2CCN(C3CCCC3)CC2)o1 | -2.66 |
| Cc1ccsc1CN(CCN(C)C)C(=O)c1ccc(C#N)nc1 | -120 |
| CC(=O)c1ccc(NC(=O)NC(C(=O)N(C)C)C(C)C)cc1 (centres undefined) | -5.55 |

| Compound | cytotoxicity at 10 µM [%] |
| --- | --- |
| NS(=O)(=O)c1ccc(F)c(C(=O)NCCSC2CCCCC2)c1 | 4.69 |
| O=C(Nc1ccccc1OCCc1ccccn1)N1CC[C@@H](O)C1 | 4.4 |
| Cc1cc(C)nc(N2CCC(c3nnc(CN(C)C)n3C3CC3)CC2)n1 | -0.578 |
| CNC(=O)[C@@H]1C[C@@H](N)CN1Cc1cc2cc(C)cc(C)c2[nH]c1=O | -5.23 |
| Cc1nc(N)nc(C)c1CC(=O)N1CCCN(CC2CC2)C(C(C)C)C1 (centres undefined) | -142 |
| CCOc1cccc(CN2CCCC(Nc3ccc(F)cc3)C2)c1O (centres undefined) | -8.93 |
| c1ncn(Cc2nnc(C3CCN(C4CCOCC4)CC3)n2C2CC2)n1 | -3.51 |
| CCn1ncc2[nH]c(-c3ccc(OC)c(COC)c3)nc21 | 6.34 |
| O=C(CCc1nc(Cl)n[nH]1)N1C[C@@H](CN2CCCCCC2)[C@@H](CO)C1 | 0.152 |
| CSCC[C@H](NC(C)=O)c1nc(CCc2ccccc2)n[nH]1 | 5.08 |
| Cc1ccc(C(=O)N2CC[C@H](N3CCOCC3)[C@H](CCCO)C2)cc1O | -154 |
| Nc1cc(-c2cccc3ccnn23)ccn1 | 0.858 |
| CN(C)C(=O)N1CCn2nc(CNC(=O)CCc3ccccn3)cc2C1 | -3.32 |
| Cn1nccc1CNC(=O)CCn1nc(C(F)(F)F)cc1C1CC1 | -8.74 |
| Cc1cc(C)n(NC(=O)c2ccccc2C)c(=O)c1 | -5.05 |
| CCc1noc(CN2CCCN(Cc3cccs3)CC2)n1 | 2.76 |
| O=C(CCOc1cccc(F)c1)N1CCCC1Cn1cccn1 (centres undefined) | -5.7 |
| CCN1CCOC(CNCc2ccccc2OCc2cccnc2)C1 (centres undefined) | -13.1 |
| O=C(CCN1CCCC1=O)Nc1cnn(-c2ccccc2Cl)c1 | 5.65 |
| Cc1nnc(CN(Cc2ccc3c(c2)OCO3)C2CCC(C)CC2)o1 (centres undefined) | -1.89 |
| Cc1noc2ncc(C(=O)NCC3CCS(=O)(=O)C3)cc12 (centres undefined) | -18.9 |
| Clc1cccc(Cl)c1-c1nnc(CNCCn2cccn2)o1 | -6.46 |

| Compound | cytotoxicity at 10 µM [%] |
| --- | --- |
| OC(CN1CCN(Cc2nc(C3CC3)no2)CC1)c1ccccc1 (centres undefined) | -10.9 |
| CCOc1ncccc1C(=O)N1CCC(Nc2ccc(C)nn2)CC1 | -20.6 |
| CC(C)NC(=O)c1cc(Br)c2c(c1)OCCO2 | -13.3 |
| Cc1cccc(OCCN2CCCC(c3cc(C(N)=O)[nH]n3)C2)c1 (centres undefined) | -11.9 |
| COc1c(C2CCCN2C(=O)c2ccc(C#N)c(C)n2)c(C)nn1C (centres undefined) | -8.45 |
| O=C(NCc1ccc(-n2cncn2)nc1)c1ccc2c(c1)CCC2 | -16.5 |
| CCn1cc(CN2CCCN(C(=O)c3ccc(C)nc3)CC2)cn1 | -10.4 |
| O=C(c1ccc2[nH]nnc2c1)N1CCCC(n2cccn2)C1 (centres undefined) | -1.56 |
| O=C(NCC1CC1)c1nc2c(o1)CN(CC1CC1)C2 | -147 |
| CN1CC(=O)N(c2cccnc2)CC12CCN(C(=O)c1cccn1C)C2 (centres undefined) | 1.14 |
| CN(C)C(=O)COCC1CN(Cc2cccs2)Cc2ncn(C)c21 (centres undefined) | 13.1 |
| Cc1cccc(CO[C@@H]2CC[C@H]3[C@H]2OCCN3Cc2cc(C)on2)n1 | -3.59 |
| OC(CN1CCN(Cc2ccc(F)c(F)c2)CC1)C1CC1 (centres undefined) | -22.2 |
| O=C(NCc1cncc2c1CCN(CC1CCOC1)C2)c1ccco1 (centres undefined) | -9.55 |
| c1coc(CN2Cc3ccnn3CC(COCC3CC3)C2)c1 (centres undefined) | -153 |
| CCS(=O)(=O)N1CCC[C@]2(C(=O)N(C)C)CN(c3ncccn3)C[C@@H]2C1 | -3.26 |
| CC(=O)N1CCCC2(CN(Cc3ccc(C)s3)CCO2)C1 (centres undefined) | 0.102 |
| CN(Cc1ccco1)C[C@H]1OC[C@@H]2CCN(Cc3ccncc3)C[C@@H]21 | -1.62 |
| CNC(=O)[C@@H]1CCO[C@@H]2CCN(C3CCOCC3)C[C@@H]21 | 6.67 |
| COCCN1C(=O)[C@@H]2CC[C@H]1CN(c1nccc(C3CCCC3)n1)C2 | 7.67 |
| O=C(c1ccccc1)N1C[C@H]2CC[C@@H](C1)N(S(=O)(=O)c1cccnc1)C2 | -9.33 |
